SMILES strings stand for the structures. Bounds are passed on as bounds.

Series [1] has as its target T1, Polyunsaturated fatty acid 5-lipoxygenase (Homo sapiens) (UniProt P09917).
T1 sequence (whole entry): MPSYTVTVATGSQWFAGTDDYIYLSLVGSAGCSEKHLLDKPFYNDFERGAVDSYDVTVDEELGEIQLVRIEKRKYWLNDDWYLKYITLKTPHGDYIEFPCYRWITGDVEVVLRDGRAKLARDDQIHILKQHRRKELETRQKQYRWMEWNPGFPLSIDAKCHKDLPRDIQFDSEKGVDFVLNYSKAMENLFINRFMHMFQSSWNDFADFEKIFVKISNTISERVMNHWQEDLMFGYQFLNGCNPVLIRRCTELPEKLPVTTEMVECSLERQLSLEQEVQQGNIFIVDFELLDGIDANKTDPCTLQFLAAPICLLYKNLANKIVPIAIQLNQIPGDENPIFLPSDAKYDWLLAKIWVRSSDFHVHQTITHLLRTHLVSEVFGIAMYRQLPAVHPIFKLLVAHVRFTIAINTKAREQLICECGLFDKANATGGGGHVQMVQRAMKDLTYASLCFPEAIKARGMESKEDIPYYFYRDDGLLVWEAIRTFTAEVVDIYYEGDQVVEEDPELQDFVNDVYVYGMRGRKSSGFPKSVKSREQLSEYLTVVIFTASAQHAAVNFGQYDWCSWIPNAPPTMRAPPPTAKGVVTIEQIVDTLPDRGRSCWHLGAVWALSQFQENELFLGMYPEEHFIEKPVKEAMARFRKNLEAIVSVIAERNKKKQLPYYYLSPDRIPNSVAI
Kind of series: Inhibition of 5-LO (unknown origin) expressed in Escherichia coli BL21 assessed as residual activity at 10 uM by RP-HPLC method relative to control. The essentials:
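Human recombinant 5-LO expressed in E. coli BL21 and purified on ATP-agarose. 0.5 µg enzyme in 1 mL PBS + 1 mM EDTA pre-incubated with compound or 0.1% DMSO for 10 min on ice. Reaction started with 20 µM AA and 2 mM CaCl2, run 10 min at 37 °C, stopped with ice-cold methanol. Products analysed; activity as % of control.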

For series [2], the target named is Prostaglandin G/H synthase 1 (Ovis aries) (UniProt P05979). Briefly: Inhibition of ovine COX-1 assessed as residual activity at 10 uM using arachidonic acid as substrate preincubated for 5 mins by RP-HPLC method relative to control. Particulars: time 10.0 min.
Series [3] deals with T2, Prostaglandin E synthase (Homo sapiens) (UniProt O14684).
T2 sequence (whole entry): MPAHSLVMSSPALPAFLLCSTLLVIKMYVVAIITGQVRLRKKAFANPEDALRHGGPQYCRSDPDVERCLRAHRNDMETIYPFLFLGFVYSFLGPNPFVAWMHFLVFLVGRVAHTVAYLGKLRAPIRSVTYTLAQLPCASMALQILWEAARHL
Kind of series: Inhibition of mPGES-1 obtained from IL-beta stimulated human A549 cells microsomes assessed as residual activity by measuring conversion of PGH2 to PGE2 at 10 uM by cell-free RP-HPLC method. Conditions: Microsome. The gist of the method:
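Microsomes from A549 cells stimulated with IL-1β (1 ng/ml) for 48 h. Diluted in 0.1 M potassium phosphate pH 7.4 with 2.5 mM glutathione. Pre-incubated 15 min on ice with compound (single 10 µM, or 0.03–10 µM for the curve) or 1% DMSO. 20 µM PGH2 added for 1 min; stopped with FeCl3/citric acid containing 11β-PGE2 standard. PGE2 measured by SPE and RP-HPLC. n = 3.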

Series [4] has as its target T3, Bifunctional epoxide hydrolase 2 (Homo sapiens) (UniProt P34913).
T3 sequence (whole entry): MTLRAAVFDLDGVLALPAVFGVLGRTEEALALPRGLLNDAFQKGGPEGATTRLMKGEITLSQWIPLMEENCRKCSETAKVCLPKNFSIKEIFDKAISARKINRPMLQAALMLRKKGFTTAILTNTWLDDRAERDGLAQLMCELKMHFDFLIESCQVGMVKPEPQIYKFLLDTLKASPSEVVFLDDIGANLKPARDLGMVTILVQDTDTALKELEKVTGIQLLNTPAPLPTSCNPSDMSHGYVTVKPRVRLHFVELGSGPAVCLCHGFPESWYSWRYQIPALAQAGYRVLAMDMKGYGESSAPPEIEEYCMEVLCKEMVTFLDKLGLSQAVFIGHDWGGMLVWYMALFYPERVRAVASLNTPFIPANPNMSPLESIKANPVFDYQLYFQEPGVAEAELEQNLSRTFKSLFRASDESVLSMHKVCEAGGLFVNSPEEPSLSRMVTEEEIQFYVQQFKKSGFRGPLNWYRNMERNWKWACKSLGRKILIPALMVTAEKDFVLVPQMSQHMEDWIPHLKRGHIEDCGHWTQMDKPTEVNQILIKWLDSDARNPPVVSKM
Briefly: Inhibition of recombinant human sEH expressed in sf9 insect cells assessed as residual activity at 10 uM using PHOME as substrate preincubated for 15 mins followed by substrate addition and measured after 60 mins relative to control. Conditions: time 75.0 min. The essentials:
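Human recombinant sEH from baculovirus-infected Sf9 cells, affinity-purified. Diluted in 25 mM Tris pH 7 with 0.1 mg/mL BSA. Pre-incubated 15 min at room temperature with 10 µM compound or 0.1% DMSO. 50 µM PHOME added, run 60 min at room temperature, stopped with ZnSO4. Fluorescence read at ex 330 / em 465 nm.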

The target of series [5] is T1, Polyunsaturated fatty acid 5-lipoxygenase (Homo sapiens). Briefly: Inhibition of 5-LO in A23187-stimulated human intact neutrophils assessed as reduction in LTB4/5-HETE formation by measuring residual activity at 10 uM measured after 20 mins by RP-HPLC method. The format is tissue-based. Conditions: Neutrophil. The gist of the method: (§1)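 Human neutrophils at 5 × 10^6/mL in PBS with 0.1% glucose and 1 mM CaCl2. Pre-incubated with compound or 0.1% DMSO for 10 min at 37 °C. Stimulated with 2.5 µM A23187, with or without 20 µM AA, for 10 min at 37 °C. Stopped with cold methanol; PGB1 internal standard. LTB4, its trans isomers and 5-HETE quantified by SPE and RP-HPLC; % of control.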

The subject of series [6] is A549. Kind of series: Cytotoxicity against human A549 cells assessed as cell viability at 10 uM measured after 48 hrs by MTT assay. Conditions: a549, 48 h. In kind it is cell-based. The essentials: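 A549 cells in DMEM + 10% FBS, 2 × 10^4 per well, seeded in triplicate. Exposed to 10 µM compound or 0.1% DMSO for 48 h at 37 °C, 5% CO2. MTT added for 1 h, formazan dissolved in DMSO, absorbance read at 570 nm. Viability given as % of vehicle, n = 3.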

The test system of series [7] is Monocyte. Kind of series: Cytotoxicity against human monocyte cells assessed as cell viability at 10 uM measured after 24 hrs by MTT assay. The format is cell-based. The essentials: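 Human monocytes isolated from PBMC by adherence, 0.2 × 10^6 per well in buffer. Exposed to 10 µM compound or 0.5% DMSO for 24 h (37 °C, 5% CO2). MTT for 2 h, then SDS lysis (10%, pH 4.5) for 17 h. Absorbance read at 570 nm; viability as % of vehicle, n = 3.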

Series [8] concerns the target T1, Polyunsaturated fatty acid 5-lipoxygenase (Homo sapiens). Briefly: Inhibition of 5-LO in A23187/AA-stimulated human intact neutrophils assessed as reduction in LTB4/5-HETE formation by measuring residual activity at 10 uM measured after 20 mins by RP-HPLC method. The format is tissue-based. Conditions: Neutrophil. The essentials:
as §1

Chain of Prostaglandin G/H synthase 1 (Ovis aries) (P05979 whole entry, looked up): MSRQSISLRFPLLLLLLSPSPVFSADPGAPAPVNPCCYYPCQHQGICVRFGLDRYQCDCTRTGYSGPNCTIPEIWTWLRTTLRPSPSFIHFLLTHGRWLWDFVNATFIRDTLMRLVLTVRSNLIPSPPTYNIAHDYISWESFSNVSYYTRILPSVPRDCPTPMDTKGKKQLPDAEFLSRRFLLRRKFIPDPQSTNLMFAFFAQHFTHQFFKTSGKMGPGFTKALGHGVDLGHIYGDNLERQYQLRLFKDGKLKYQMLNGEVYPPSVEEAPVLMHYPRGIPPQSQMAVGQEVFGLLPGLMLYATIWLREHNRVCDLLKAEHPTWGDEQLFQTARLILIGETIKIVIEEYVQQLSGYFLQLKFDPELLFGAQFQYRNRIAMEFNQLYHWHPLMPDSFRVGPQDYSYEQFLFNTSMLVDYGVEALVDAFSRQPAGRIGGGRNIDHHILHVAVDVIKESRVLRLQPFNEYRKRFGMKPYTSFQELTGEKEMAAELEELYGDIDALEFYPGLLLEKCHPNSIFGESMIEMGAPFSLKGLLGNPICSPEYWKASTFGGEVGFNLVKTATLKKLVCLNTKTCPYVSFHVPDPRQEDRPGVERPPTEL

As to `Oc1c(F)c(F)cc(-c2nc(-c3ccc(-c4ccsc4)cc3)no2)c1F`, the Activity is 10.3% in series [1]; 34.7% in series [2]; 25.4% in series [3]; > 50% in series [4]; 1.7% in series [5]; “Non-Toxic” in series [6]. Moreover, the Activity entry in series [7] is “Non-Toxic”; in series [8], 18.5%.

In the case of `Oc1cccc(CCc2nc(-c3ccc(-c4ccsc4)cc3)no2)c1`, the Activity in series [1] was 105%; in series [2], 47.7%; in series [3] it was 76.4%; in series [4], > 50%; in series [5], 19.9%; in series [6] it was “Non-Toxic”. Further, the Activity entry in series [7] was “Non-Toxic”; in series [8], 14.9%.

For the origin of these results see ChEMBL document CHEMBL4840316, “Structure-based screening for the discovery of 1,2,4-oxadiazoles as promising hits for the development of new anti-inflammatory agents interfering with eicosanoid biosynthesis pathways” (Eur J Med Chem, 2021).
